Experimental findings from ChEMBL document CHEMBL1154152, “Synthesis of some novel bioactive 4-oxy/thio substituted-1H-pyrazol-5(4H)-ones via efficient cross-Claisen condensation” (2009) are described below.

Converted amounts (≈) assume the structure as drawn. A value given as a limit tells only on which side of the number the result lay.

Common to all, as to type: functional
Assay [1] deals with Aspergillus fumigatus. Description: Antifungal activity against Aspergillus fumigatus at 10 to 50 ug/ml after 3 to 4 days by serial plate dilution method.
Assay [2] deals with Trichophyton mentagrophytes. As to the kind of experiment: Antifungal activity against Trichophyton mentagrophytes at 10 to 50 ug/ml after 3 to 4 days by serial plate dilution method.
In assay [3] the test system is Aspergillus flavus. Description: Antifungal activity against Aspergillus flavus at 10 to 50 ug/ml after 3 to 4 days by serial plate dilution method.
Assay [4] deals with Aspergillus flavus. As to the kind of experiment: Antifungal activity against Aspergillus flavus after 3 to 4 days by serial plate dilution method. The method, boiled down: (§1)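 Sabouraud's agar made from peptone, D-glucose and agar, pH 5.7, and lawned with a fungal spore suspension in normal saline. Wells cut with an agar punch received 10–50 mg/ml test compound in DMSO; DMSO-only control plates. Triplicate plates kept at 37 °C for 3–4 days.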

Another assay relates to Klebsiella sp. Description: Antibacterial activity against Klebsiella sp. after 24 hrs by disk diffusion method. The conditions noted are these: for MIC: Klebsiella sp., 24 h. Put shortly:
(§2)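 Discs with each concentration, in triplicate, on nutrient agar seeded with fresh bacteria. Incubated 37 °C for 24 h, with solvent and growth controls. Zones of inhibition and MIC recorded.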

Assay [5] relates to Aspergillus fumigatus. Description: Antifungal activity against Aspergillus fumigatus after 3 to 4 days by serial plate dilution method.
In assay [6] the test system is Talaromyces marneffei. Description: Antifungal activity against Penicillium marneffei at 10 to 50 ug/ml after 3 to 4 days by serial plate dilution method.
Assay [7] relates to Talaromyces marneffei. Description: Antifungal activity against Penicillium marneffei after 3 to 4 days by serial plate dilution method. The method, boiled down: as §1
Assay [8] has as its system Trichophyton mentagrophytes. As to the kind of experiment: Antifungal activity against Trichophyton mentagrophytes after 3 to 4 days by serial plate dilution method.
Another assay relates to Pseudomonas aeruginosa. As to the kind of experiment: Antibacterial activity against Pseudomonas aeruginosa ATTC 27853 after 24 hrs by disk diffusion method. Conditions: for MIC: Pseudomonas aeruginosa, ATTC 27853, 24 h. The method, boiled down: as §2
In general terms: Agar diffusion results depend on both activity and mobility in agar.

The next assay deals with Escherichia coli. Description: Antibacterial activity against Escherichia coli ATTC 25922 after 24 hrs by disk diffusion method. Conditions: for MIC: Escherichia coli, ATTC 25922, 24 h. The method, boiled down: as §2
The subject of a further assay is Staphylococcus aureus. Description: Antibacterial activity against Staphylococcus aureus ATCC 25923 after 24 hrs by disk diffusion method. The conditions noted are these: for MIC: Staphylococcus aureus, ATCC 25923, 24 h. The method, boiled down: as §2

Consider `CC(C)CC1=NN(c2ccc(F)cc2)C(=O)C1Sc1ccccc1` (stereo not given), for which the “inhibition zone (IZ)” value in the assay on Aspergillus fumigatus [1] turned out to be 19 mm; in assay [2] it was 18 mm; with Aspergillus flavus [3], 20 mm; with Klebsiella sp., 19 mm; with Talaromyces marneffei [6], 19 mm; in the assay on Pseudomonas aeruginosa, 20 mm. The “inhibition zone (IZ)” value turned out to be 13 mm in the assay with Escherichia coli and 19 mm with Staphylococcus aureus. The MIC (in the assay with Aspergillus flavus [4]; with Klebsiella sp.; in the assay on Aspergillus fumigatus [5]; in the assay with Talaromyces marneffei [7]; in [8]; in the assay with Pseudomonas aeruginosa) was 6.25 µg/mL (≈ 18.3 µM) throughout. Besides, the MIC came to 25 µg/mL (≈ 73 µM) in the assay with Escherichia coli and 6.25 µg/mL (≈ 18.3 µM) against Staphylococcus aureus.

Regarding `COc1ccc(OC2C(=O)NN=C2C)cc1` (stereo not given), the “inhibition zone (IZ)” value (in the assay with Aspergillus fumigatus [1]; in assay [2]; with Aspergillus flavus [3]; in the assay with Klebsiella sp.; in the assay on Talaromyces marneffei [6]; in the assay with Pseudomonas aeruginosa) was below 10 mm throughout. For the same molecule, the “inhibition zone (IZ)” value is reported as 11 mm with Escherichia coli and 19 mm with Staphylococcus aureus. Besides, the minimal inhibitory concentration (MIC) (against Aspergillus flavus [4]; against Klebsiella sp.; with Aspergillus fumigatus [5]; in the assay with Talaromyces marneffei [7]; in [8]; in the assay on Pseudomonas aeruginosa) was 50 µg/mL (≈ 227 µM) in each case. The MIC worked out at 25 µg/mL (≈ 114 µM) with Escherichia coli and 6.25 µg/mL (≈ 28.4 µM) with Staphylococcus aureus.

Regarding `O=C1NN=C(c2ccc(Cl)cc2)C1Oc1ccccc1` (stereo not given), the “inhibition zone (IZ)” value (with Aspergillus fumigatus [1]; in assay [2]; in the assay with Aspergillus flavus [3]; with Klebsiella sp.; in the assay with Talaromyces marneffei [6]; in the assay on Pseudomonas aeruginosa) was below 10 mm each time. Further, the “inhibition zone (IZ)” value is 12 mm in the assay with Escherichia coli and 21 mm in the assay on Staphylococcus aureus. The MIC (in the assay with Aspergillus flavus [4]; in the assay with Klebsiella sp.; in the assay with Aspergillus fumigatus [5]; in the assay with Talaromyces marneffei [7]; in assay [8]; against Pseudomonas aeruginosa) was 50 µg/mL (≈ 174 µM) in each case. For the same molecule, the minimum inhibitory concentration (MIC) worked out at 25 µg/mL (≈ 87.2 µM) in the assay with Escherichia coli and 6.25 µg/mL (≈ 21.8 µM) with Staphylococcus aureus.

As for `CCC1=NN(c2ccc(F)cc2)C(=O)C1Oc1ccccc1` (stereo not given), the “inhibition zone (IZ)” value is 21 mm with Aspergillus fumigatus [1]; 21 mm in assay [2]; 19 mm in the assay with Aspergillus flavus [3]; 20 mm with Klebsiella sp.; 17 mm with Talaromyces marneffei [6]; 18 mm with Pseudomonas aeruginosa. Also, the “inhibition zone (IZ)” value in the assay with Escherichia coli is recorded as 14 mm; in the assay with Staphylococcus aureus, 16 mm. Besides, the MIC (in the assay with Aspergillus flavus [4]; with Klebsiella sp.; in the assay on Aspergillus fumigatus [5]; against Talaromyces marneffei [7]; in [8]; against Pseudomonas aeruginosa) was 6.25 µg/mL (≈ 21 µM) throughout. In addition, the MIC in the assay with Escherichia coli was determined as 25 µg/mL (≈ 83.8 µM); with Staphylococcus aureus, 6.25 µg/mL (≈ 21 µM).

On to `COCC1=NNC(=O)C1SCc1ccccc1` (stereo not given), for which the “inhibition zone (IZ)” value (in the assay on Aspergillus fumigatus [1]; in assay [2]; with Aspergillus flavus [3]; in the assay on Klebsiella sp.; in the assay on Talaromyces marneffei [6]; in the assay on Pseudomonas aeruginosa) was below 10 mm in each case. In addition, the “inhibition zone (IZ)” value is recorded as below 10 mm in the assay with Escherichia coli and 17 mm in the assay with Staphylococcus aureus. Also, the MIC (with Aspergillus flavus [4]; against Klebsiella sp.; in the assay with Aspergillus fumigatus [5]; in the assay on Talaromyces marneffei [7]; in [8]; in the assay with Pseudomonas aeruginosa) was 50 µg/mL (≈ 200 µM) throughout. For the same molecule, the figures for the MIC with Escherichia coli and in the assay on Staphylococcus aureus were 50 µg/mL (≈ 200 µM) and 6.25 µg/mL (≈ 25 µM), respectively.

For orientation: MIC means the least concentration at which growth counts as inhibited.
